pIC50: −log10 of the molar value. Some results are limits rather than exact numbers.

By pIC50 is commonly meant the IC50 on a negative log10 scale, so that one unit is a factor of ten. Broadly, the IC50 is the concentration that inhibits the measured activity by half.

Experiment [1] has as its system MCF7. As to the kind of experiment: Cytotoxicity against human MCF7 cells by alamar blue assay. Format: functional, cell-based. (In general: Alamar Blue is a resazurin reagent that responds to reducing activity.)
In experiment [2] the test system is NCI-H460. As to the kind of experiment: Cytotoxicity against human NCI-H460 cells by alamar blue assay. Format: functional, cell-based.
For experiment [3], the system named is HT-29. As to the kind of experiment: Cytotoxicity against human HT-29 cells by alamar blue assay. Format: functional, cell-based.
Experiment [4] deals with CCRF-CEM. As to the kind of experiment: Cytotoxicity against human CEM cells by alamar blue assay. Format: functional, cell-based.
Experiment [5] is described as follows: Cytotoxicity against human fibroblast cells by alamar blue assay. Format: cell-based.
A short description of experiment [6]: Inhibition of angiogenesis in endothelial cells assessed as inhibition of tube formation after 18 hrs by inverted microscopic analysis. Format: functional, cell-based. The settings on record: Endothelial cell.
Experiment [7] addresses Tubulin (Sus scrofa, UniProt P02554+P02550). As to the kind of experiment: Inhibition of porcine brain tubulin polymerization after 60 mins. The gist of the method: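 Porcine brain tubulin (50 ul of 11 mg/ml stock) in Mes buffer (0.1 M Mes, 1 mM EGTA, 0.5 mM MgCl2, pH 6.6) with GTP (20 ul of 5 mM stock), plate prechilled 4 °C, drug added in DMSO; A350 recorded at ambient temperature for 60 min against drug blanks. IC50 read graphically as percent of control assembly.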

Experiment [8] is described as follows: Ratio of CA-1 IC50 to compound IC50 for inhibition of angiogenesis in endothelial cells. Format: functional, Endothelial cell.

Turning to `COc1cc(-n2cc(-c3ccc(OC)c([N+](=O)[O-])c3[N+](=O)[O-])nn2)cc(OC)c1OC`, the pIC50 is below 4.00 in experiment [1]; 4.74 in experiment [2]; below 4.00 in experiment [3]; below 4.00 in experiment [4]; below 4.00 in experiment [5]; below 5.00 in experiment [6].
In the case of `COc1ccc(-c2cn(-c3cc(OC)c(OC)c(OC)c3)nn2)c(N)c1N`, the pIC50 in experiment [1] was below 4.00; in experiment [2] it was 4.53; in experiment [3] it was below 4.00; in experiment [4] it was below 4.00; in experiment [5], below 4.00; in experiment [6] it was below 5.00.
With `COc1ccc(-n2nncc2-c2cc(OC)c(OC)c(OC)c2)c(O)c1O`, the pIC50 is below 4.00 in experiment [1]; 4.58 in experiment [2]; 4.19 in experiment [3]; below 4.00 in experiment [4]; below 4.00 in experiment [5]; below 5.00 in experiment [6]. In experiment [7], the IC50 is above 20 µM.
Turning to `COc1ccc(-c2cnnn2-c2cc(OC)c(OC)c(OC)c2)c(O)c1O`, the half-inhibitory concentration (IC50) in experiment [7] stood at 10.1 µM. This counts as double-digit micromolar.
`COc1ccc(/C=C\c2cc(OC)c(OC)c(OC)c2)cc1O` [COMBRETASTATIN A4]: the negative-log IC50 (pIC50) in experiment [1] is 4.31; in experiment [2], 5.36; in experiment [3], 6.40; in experiment [4] it was below 4.00; in experiment [5] it was below 4.00; in experiment [6], 8.00.
Consider `COc1cc(-n2nncc2-c2ccc(OC)c([N+](=O)[O-])c2[N+](=O)[O-])cc(OC)c1OC`, for which the pIC50 in experiment [1] was 5.21; in experiment [2], 6.15; in experiment [3], 4.92; in experiment [4], 4.59; in experiment [5] it was 4.50; in experiment [6], 5.36. This compound yielded an IC50 in experiment [7] above 20 µM.
`COc1ccc(-c2cnnn2-c2cc(OC)c(OC)c(OC)c2)c(N)c1N`: the pIC50 in experiment [1] is 4.41; in experiment [2] it was 4.76; in experiment [3], 4.76; in experiment [4], below 4.00; in experiment [5] it was below 4.00; in experiment [6], 6.52. The same compound displayed an IC50 in experiment [7] of 5.2 µM. Also, the “Ratio IC50” value in experiment [8] is 10.
`COc1ccc(-c2cnnn2-c2cc(OC)c(OC)c(OC)c2)c(F)c1F`: the pIC50 in experiment [1] is 4.57; in experiment [2], 5.31; in experiment [3] it was 5.72; in experiment [4], below 4.00; in experiment [5], below 4.00; in experiment [6] it was 6.52. This compound also gave an IC50 in experiment [7] of 15.6 µM. For the same compound, the “Ratio IC50” value in experiment [8] came to 10.
With `COc1cc(-n2nncc2-c2ccc3c(c2O)OC(C)(C)O3)cc(OC)c1OC`, the pIC50 in experiment [1] is 4.33; in experiment [2], 4.77; in experiment [3], below 4.00; in experiment [4] it was below 4.00; in experiment [5], below 4.00; in experiment [6], below 5.00. Besides, the concentration for half-maximal inhibition (IC50) in experiment [7] is above 20 µM.
As to `COc1cc(-n2nncc2-c2ccc3c(c2O)OCO3)cc(OC)c1OC`, the pIC50 in experiment [1] is below 4.00; in experiment [2], 5.13; in experiment [3], 5.06; in experiment [4], below 4.00; in experiment [5], below 4.00; in experiment [6], 5.47. This compound came in with an IC50 in experiment [7] of 17.1 µM.
With `COc1ccc(/C=C\c2cc(OC)c(OC)c(OC)c2)c(O)c1O` [COMBRETASTATIN A-1], the pIC50 is 4.12 in experiment [1]; 5.74 in experiment [2]; 6.05 in experiment [3]; below 4.00 in experiment [4]; below 4.00 in experiment [5]; 5.49 in experiment [6]. In experiment [7], this compound displayed an IC50 of 3.5 µM.

The values are drawn from ChEMBL document CHEMBL1926575, “Synthesis, biological evaluation and molecular modeling of 1,2,3-triazole analogs of combretastatin A-1” (Bioorg Med Chem, 2012).
